Myeloid diff 2: induction of myeloid progenitor differentiation, primary screen, cell-based, flow cytometry, MLPCN library; ER-HoxA9 myeloid progenitors, lysozyme-GFP differentiation; calls only at 10 µM; actives 1% (n = 360,000);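 active = normalized GFP-positive differentiation at or above the plate's own cutoff, the solvent-only control mean plus 3 SD; inconclusive = no clear call, values can overlap the other calls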;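 also: cells exposed to compound for four days before flow analysis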
Pemphigus Ab inh: inhibitors of pemphigus antibody binding to DSG3, primary screen, biochemical, bead-based, flow cytometry, scFv-GFP | Desmoglein-3 (Homo sapiens), P32926 | DSG3-coupled beads, scFv-anti-DSG3-GFP binding; stronger effect = lower value | binding (percent of control), % at 10 µM | actives 0.48% (n = 310,000) | AID 588358, 2011;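 active = binding more than 3 SD below its plate's average and above zero; inconclusive = below that plate limit but binding exactly zero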;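 also: hits lower antibody fragment binding to DSG3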
Vif inh: HIV Vif self-association inhibitors, primary screen, imaging, HEK293T, single point. HEK293T cells, Vif self-association by quenched fluorescence, 24 h. actives 0.35% (n = 340,000). inhibition, % at 7.49 µM; in the data active = inhibition above about 50%, passing the limit was not always enough; inconclusive = no clear call, values can overlap the other calls; inactive = below about 31%
T cell modulator: modulators of CD8 T cell-vesicle binding, primary screen, mouse 2C CD8+ T cells, flow cytometry. 2C CD8+ T cell-vesicle binding; stronger effect = lower value. response (vesicle binding), % at 7 µM. actives 0.068% (n = 330,000);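 active = response, share of CD8 T cells binding vesicles, and their 90th percentile fluorescence all below set limits, cut at about 80% in these data, passing the limit was not always enough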;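 also: values below 100% mean blocked vesicle binding to the CD8+ T cells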
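Test system: purified 2C TCR transgenic mouse naive CD8+ T cells. Probe or stimulus: QL9-peptide-loaded Drosophila micro-vesicles bearing Ld, ICAM-1 and B7-1. Incubation: binding step 1.5 h, 37 °C, antibody labelling 20 min, ice. Measured by: flow cytometry of vesicle-bound cells.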
Myeloid diff CP1: inducers of myeloid progenitor differentiation, confirmation, cell-based, GFP/Mac1 flow cytometry, cherry pick 01 | shares compounds with Myeloid diff 2 | ER-HoxA9 myeloid progenitors, GFP/Mac1 double-positive flow | calls only | AID 651706, 2012 | actives 2% (n = 2,300);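 active = share of green or green-and-red cells above 9 and 9% in run 1 or 4 and 3% in run 2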
GFP autofluor: counter-screen for myeloid differentiation promoters: compound fluorescence; shares compounds with Myeloid diff 2; ER-HoxA9 myeloid progenitors, no estrogen, GFP autofluorescence flow cytometry; vehicle wells 0%, positive control 100%; fluorescence response, % (no concentration beside the values); actives 7.4% (n = 2,300);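 active = over 5% cells positive for green fluorescent reporter, or over 2% positive for both it and APC stain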;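 also: range taken on the double positive population between DMSO and positive control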
* hit, by the source's call; i = inactive; u = inconclusive; x = not tested or not shown; + = active, no number. Compounds with a hit are over-represented: about 1.7% of the library has one in this group of screens.

SMILES	Myeloid diff 2	Pemphigus Ab inh	Vif inh	T cell modulator	Myeloid diff CP1	GFP autofluor
CCOc1ccccc1NC(=O)CCNS(=O)(=O)c1ccccc1	+	96	7	244	i	0
CCc1ccccc1NC(=S)Nn1cnnc1	i	x	-1	360	x	x
Cc1cccc(CCNc2nc3ccccc3n3nnnc23)c1	+	x	x	214	i	0
CCOC(=O)C1(Cc2cccc(F)c2)CCN(Cc2cnn(CC)c2)CC1	i	110	-7	175	x	x
O=c1[nH]c(=S)[nH]cc1Oc1ccc(Cl)cc1	i	106	1	x	x	x
CCOC(=O)c1cnc(SCc2nc(N)nc(Nc3ccc(C)cc3)n2)nc1N	i	104	-2	133	i	0
Cc1cccc2sc(NC(=O)c3ccc(OCC4CCCO4)cc3)nc12 (configuration not stated)	i	102	-7	488	x	x
CCNc1nc(NC(C)C)nc(NS(=O)(=O)c2ccc(C)cc2)n1	i	115	0	190	x	x
COCCc1ccc(OC2(C)CCN(Cc3cccn3-c3nccs3)C2)cc1 (configuration not stated)	i	x	16	x	x	x
Cc1ccc(-n2c(C)cc3c2CC(C)(C)CC3=O)cc1C	i	101	-6	422	x	x
COc1ccccc1C=NN=C(NN=Cc1ccccc1OC)NN=Cc1ccccc1OC	i	122	-21	x	x	x
COc1ccc(-c2nnc3n2N=C(C)CS3)cc1	i	104	-3	394	x	x
CCC(C)Sc1ccc(-c2nc3cc(C)ccn3c2NC2CCCCC2)cc1 (configuration not stated)	+	114	-5	184	+	4
O=C1NCCN1c1ccc(CN2CCN(C3CCCCC3)C(CCO)C2)cc1 (configuration not stated)	i	108	4	782	i	0
C/C=C1\NC(=O)[C@H](C)NC(=O)[C@@H](NC(=O)[C@H](Cc2ccc(O)cc2)NC(=O)[C@@H](NC(=O)/C(C)=C/C)C(C)C)[C@@H](C)OC(=O)[C@H](CC(C)C)NC(=O)[C@@H](CCC(=O)O)NC1=O	i	x	2	x	x	x
O=C(/C=C/c1cccc(F)c1)Nc1cc(S(=O)(=O)N2CCOCC2)ccc1Cl	i	97	0	145	i	0
COc1cc(C(O)c2nc(-c3cccc(C(C)C)c3)cs2)ccc1F (configuration not stated)	i	x	-15	x	x	x
COc1ccc(Cn2c(C)nc3c(c2=O)c2nc4ccccc4nc2n3Cc2ccco2)cc1	i	91	0	x	i	0
O=C(N/N=C/c1ccc(Cl)cc1Cl)c1n[nH]c2c1CCCC2	i	97	1	159	x	x
Cc1c(C(=O)N2CCC2(C)C(=O)O)oc2ccccc12 (configuration not stated)	i	x	5	x	x	x
NC(c1ccccc1)c1csc(NC(=O)NCC2CCCCC2)n1 (configuration not stated)	i	x	6	x	x	x
NC(=O)CN1C(=O)/C(=c2\sc3nc(=O)c(Cc4ccccc4)nn3c2=O)c2ccccc21	i	116	2	419	x	x
COc1ccc(N2C(=O)CC(NCCNc3ccc([N+](=O)[O-])cn3)C2=O)cc1 (configuration not stated)	i	96	14	238	i	0
CN(C)S(=O)(=O)NCC1CCCN(Cc2cc3ccccc3s2)C1 (configuration not stated)	i	116	-12	187	i	0
O=C(NNC1=Nc2cccc3cccc1c23)c1ccc(Br)cc1	+	x	-5	172	i	12*
Cn1c2ccccc2c(=O)c2ccc(NCc3ccc4c(c3)OCO4)cc21	+	182	x	x	i	2
COc1ccc(-c2csc3ncn(-c4ccccc4)c(=O)c23)cc1OC	i	103	4	390	x	x

Screening data from PubChem BioAssay.
